Key:
[1] = substrate: N#CCC(=O)CC(Cc1ccccc1)C(=O)NC(Cc1ccccc1)C(=O)O
[2] = substrate: N#CCC(=O)NC(Cc1ccccc1)C(=O)NC(Cc1ccccc1)C(=O)O; test: Michaelis-Menten constant determined for Neutral endopeptidase (NEP)
Summary of the method: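 Recombinant human NEP from CHO cells (>99% pure), 0.5 μM in 50 mM HEPES pH 7.4 with 10% p-dioxane, incubated at 25 °C with inactivator at 0.5–7.5 μM final. Aliquots diluted 1:100 into DAGNPG assay solution (50 mM Tris pH 7.4, 37 °C), fluorescence read at ex 342/em 562 nm. Pseudo-first-order kobs plotted double-reciprocally against inactivator concentration to give kinact and Km.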

[3] = substrate: N#CCC(=O)NC(Cc1ccccc1)C(=O)NC(Cc1ccccc1)C(=O)O; test: Michaelis-Menten constant determined for Angiotensin I converting enzyme

Protein | Km [1] [mM] | Km [2] [mM] | Km [3] [mM]
Neprilysin (Homo sapiens), P08473 (protein) MGKSESQMDITDINTPKPKKKQRWTPLEISLSVLVLLLTIIAVTMIALYATYDDGICKSSDCIKSAARLIQNMDATTEPCTDFFKYACGGWLKRNVIPETSSRYGNFDILRDELEVVLKDVLQEPKTEDIVAVQKAKALYRSCINESAIDSRGGEPLLKLLPDIYGWPVATENWEQKYGASWTAEKAIAQLNSKYGKKVLINLFVGTDDKNSVNHVIHIDQPRLGLPSRDYYECTGIYKEACTAYVDFMISVARLIRQEERLPIDENQLALEMNKVMELEKEIANATAKPEDRNDPMLLYNKMTLAQIQNNFSLEINGKPFSWLNFTNEIMSTVNISITNEEDVVVYAPEYLTKLKPILTKYSARDLQNLMSWRFIMDLVSSLSRTYKESRNAFRKALYGTTSETATWRRCANYVNGNMENAVGRLYVEAAFAGESKHVVEDLIAQIREVFIQTLDDLTWMDAETKKRAEEKALAIKERIGYPDDIVSNDNKLNNEYLELNYKEDEYFENIIQNLKFSQSKQLKKLREKVDKDEWISGAAVVNAFYSSGRNQIVFPAGILQPPFFSAQQSNSLNYGGIGMVIGHEITHGFDDNGRNFNKDGDLVDWWTQQSASNFKEQSQCMVYQYGNFSWDLAGGQHLNGINTLGENIADNGGLGQAYRAYQNYIKKNGEEKLLPGLDLNHKQLFFLNFAQVWCGTYRPEYAVNSIKTDVHSPGNFRIIGTLQNSAEFSEAFHCRKNSYMNPEKKCRVW | 5.1 | 2.38 | –
Angiotensin-converting enzyme (Rattus norvegicus), P47820 (protein) MGAASGQRGRWPLSPPLLMLSLLLLLLLPPSPAPALDPGLQPGNFSADEAGAQLFADSYNSSAEVVMFQSTAASWAHDTNITEENARLQEEAALINQEFAEVWGKKAKELYESIWQNFTDQKLRRIIGSVQTLGPANLPLTQRLQYNSLLSNMSRIYSTGKVCFPNKTATCWSLDPELTNILASSRNYAKVLFAWEGWHDAVGIPLRPLYQDFTALSNEAYRQDGFSDTGAYWRSWYESPSFEESLEHLYHQVEPLYLNLHAFVRRALHRRYGDKYINLRGPIPAHLLGDMWAQSWENIYDMVVPFPDKPNLDVTSTMVQKGWNATHMFRVAEEFFTSLGLSPMPPEFWAESMLEKPADGREVVCHASAWDFYNRKDFRIKQCTRVTMDQLSTVHHEMGHVQYYLQYKDLHVSLRRGANPGFHEAIGDVLALSVSTPAHLHKIGLLDRVANDIESDINYLLKMALEKIAFLPFGYLVDQWRWGVFSGRTPPSRYNYDWWYLRTKYQGICPPVARNETHFDAGAKFHIPSVTPYIRYFVSFVLQFQFHQALCKEAGHQGPLHQCDIYQSTKAGAKLQQVLQAGCSRPWQEVLKDLVGSDALDASALMEYFQPVSQWLQEQNQRNGEVLGWPEYQWRPPLPDNYPEGIDLETDEAKANRFVEEYDRTAKVLWNEYAEANWHYNTNITIEGSKILLQKNKEVSNHTLKYGTWAKTFDVSNFQNSTIKRIIKKVQNVDRAVLPPNELEEYNQILLDMETTYSVANVCYTNGTCLSLEPDLTNIMATSRKYEELLWVWKSWRDKVGRAILPFFPKYVDFSNKIAKLNGYSDAGDSWRSSYESDDLEQDLEKLYQELQPLYLNLHAYVRRSLHRHYGSEYINLDGPIPAHLLGNMWAQTWSNIYDLVAPFPSAPSIDATEAMIKQGWTPRRIFKEADNFFTSLGLLPVPPEFWNKSMLEKPTDGREVVCHASAWDFYNGKDFRIKQCTSVNMEELVIAHHEMGHIQYFMQYKDLPVTFREGANPGFHEAIGDVLALSVSTPKHLHSLNLLSSEGSGYEHDINFLMKMALDKIAFIPFSYLIDQWRWRVFDGSITKENYNQEWWSLRLKYQGLCPPVPRSQGDFDPGSKFHVPANVPYIRYFISFIIQFQFHEALCRAAGHTGPLYKCDIYQSKEAGKLLADAMKLGYSKQWPEAMKIITGQPNMSASAIMNYFKPLTEWLVTENRRHGETLGWPEYTWTPNTARAEGSLPESSRVNFLGMYLEPQQARVGQWVLLFLGVALLVATVGLAHRLYNIHNHHSLRRPHRGPQFGSEVELRHS | – | – | 10.5
